Screening data as filed in PubChem BioAssay.
thrombin 1536: human alpha-thrombin inhibitors, primary screen, counter-screen for coagulation protease inhibitor project, biochemical, 1536-well, fluorogenic AMC substrate | Prothrombin (Homo sapiens), P00734 | Boc-VPR-AMC fluorogenic substrate cleavage | inhibition, % at 5 µM | 220,000 compounds, 0.26% hits | AID 1046, 2008;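 active = inhibition at or above 40%; inactive = inhibition below 40%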
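Test system: human alpha-thrombin; medium: pH 7.5 Tris-saline with Tween 20; times: reaction at room temperature; signal: AMC fluorescence at 355 nm excitation and 460 nm emission; also added: Boc-VPR-AMC substrate, 15 µM final; dosing: one concentration per compound, 5 µM, with 0.2% DMSO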
FXIIa inh 1536: human FXIIa protease inhibitors, primary screen, biochemical, 1536-well; Coagulation factor XII (Homo sapiens), P00748; inhibition, % at 5 µM; 220,000 compounds, 0.3% hits; purified FXIIa, Boc-QGR-AMC fluorogenic substrate, 2 h; in the data active = inhibition above about 40%
FXIa inh: human FXIa protease inhibitors, primary screen, biochemical, 1536-well; inhibition, % at 5 µM; Coagulation factor XI (Homo sapiens), P03951; 220,000 compounds, 0.14% hits; purified FXIa, Boc-Glu-Ala-Arg-AMC fluorogenic substrate;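 active = inhibition of at least 40%; inactive = inhibition below 40%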;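 also: fluorescence of freed AMC excited at 355 nm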
hK5 inh: human KLK5 protease inhibitors, primary screen, biochemical, 1536-well; Kallikrein-5 (Homo sapiens), Q9Y337; recombinant hK5, fluorogenic AMC substrate cleavage; inhibition, % at 5 µM; 210,000 compounds, 0.59% hits;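 active = inhibition of 40% or more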
Target sequence (Q9Y337 67-293 limits assumed): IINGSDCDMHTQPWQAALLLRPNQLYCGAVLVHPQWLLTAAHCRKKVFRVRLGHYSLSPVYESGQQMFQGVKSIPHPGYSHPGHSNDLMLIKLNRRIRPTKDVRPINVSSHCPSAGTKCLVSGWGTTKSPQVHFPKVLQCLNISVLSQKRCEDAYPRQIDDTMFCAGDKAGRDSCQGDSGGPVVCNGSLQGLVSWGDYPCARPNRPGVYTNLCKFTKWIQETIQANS
m-calpain inh: inhibitors of pig calpain II, primary screen, biochemical, fluorogenic peptide substrate, 1536-well | purified calpain II, 30 min | inhibition, % at 16 µM | 220,000 compounds, 0.37% hits | AID 1236, 2008;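 active = inhibition above about 50%, limit read from the data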
Each line names hits and unclear results; the compound was inactive in the other large screens. An excerpt weighted towards active compounds, which were near 1.4% of everything screened.

O=C(COC(=O)Cc1ccccc1[N+](=O)[O-])NCc1ccccc1Cl	none
N=c1oc2ccccc2cc1-c1nc(-c2ccc(Cl)cc2)cs1	hK5 inh 47.1
Cn1c(=O)n(CCc2ccccc2)c(=O)c2c1nc1n2CCCN1CCc1ccccc1	m-calpain inh 69
CC(=O)N1CCC(N(CCN2CCOCC2)C(=S)Nc2cccc(C)c2)CC1	none
COc1ccc(C2CC(c3ccccc3)=NN2C(=O)CN2CCN(Cc3ccccc3)CC2)cc1 (stereo unspecified)	thrombin 1536 84.8
COc1ccc(C(=O)O)cc1S(N)(=O)=O	none
O=C(O)CC(Cc1ccc(Br)cc1)C(=O)O (stereo unspecified)	FXIIa inh 1536 61
O=C(OCCN1C(=O)c2ccccc2C1=O)c1ccc(S(=O)(=O)N2CCCCCC2)cc1	m-calpain inh 68
Oc1ccccc1N=Cc1ccc[nH]1	none
CCn1c(C(C)NC(C)=O)nc2ccccc21 (stereo unspecified)	hK5 inh 57
COc1cccc(/C=C(/C(=O)OCC(=O)NC2CCCC(C)C2C)c2ccccc2)c1 (stereo unspecified)	m-calpain inh 56
COc1cc(Cl)c(C)cc1NC(=O)CSC	FXIIa inh 1536 43
CCOc1ccsc1C(=O)OC	none
Oc1ccccc1N=Nc1ccccc1O	m-calpain inh 67.9
COc1cccc(N2C(=O)C3NN=C(C(=O)CN4C(=O)c5ccccc5C4=O)C3C2=O)c1 (stereo unspecified)	none
CC1CN(c2nc3ccccc3nc2C(C#N)C(=O)OC2CCCCC2)CC(C)O1 (stereo unspecified)	hK5 inh 64.2
C#CCNC(=O)C1=C[C@@H](c2coc3ccccc3c2=O)C[C@@H](OCc2ccc(CO)cc2)O1	none
Cn1c(SCC(=O)c2ccc3c(c2)NC(=O)CO3)nc2ccccc21	thrombin 1536 53
Cn1c(=O)[nH]c(=O)c2[nH]c(N(Cc3ccccc3)Cc3ccccc3)nc21	m-calpain inh 64.5
Cc1nc(Nc2ccccc2)sc1C(=O)c1ccccc1	m-calpain inh 51
O=C1CSC(c2ccccn2)N1c1ccc(F)cc1F (stereo unspecified)	none (no result: hK5 inh)
O=C(COc1ccc(Cl)cc1)Nc1nc(-c2cccs2)cs1	none
COc1ccc(C2=NN(C(=O)CCCC(=O)O)C(c3cn(-c4ccccc4)nc3-c3ccccc3)C2)cc1 (stereo unspecified)	FXIIa inh 1536 40.1
CC1CCc2ccccc2N1C(=N)N(C)C (stereo unspecified)	none
CCC(CO)NCC(O)COCc1ccc2c(c1)OCO2 (stereo unspecified)	none
Cc1cccc(Cn2cnc3c(NS(C)(=O)=O)c(C)c(C)cc32)c1	hK5 inh 57
CCOC(=O)C1(Cc2cccc(F)c2)CCN(Cc2cnn(CC)c2C)CC1	none
O=C(Nc1sc(-c2ccccc2)cc1C(=O)O)c1ccccc1	none
COC(=O)c1sccc1NC(=O)CC1NCCNC1=O (stereo unspecified)	none
O=C(O)CCC(=O)c1ccc(-c2ccccc2)cc1	none
CCC(CC)C(=O)OCC(=O)Nc1ccc(S(=O)(=O)N2CCOCC2)cc1OC	none
COc1ccc(-n2ncc3c(SCC(=O)N4CCN(c5ccccc5OC)CC4)ncnc32)cc1	none
CCCS(=O)(=O)N1CCN(Cc2ccc([N+](=O)[O-])cc2)CC1	none
CC/C=C/C(=O)N1CC2(CC(c3cccc(NC(=O)COc4ccc(Cl)cc4)c3)=NO2)C[C@H]1C(N)=O (stereo partly specified)	none
N#CC1=C(N)NC(SCc2ccc(F)cc2)=C(C#N)C12CCCCC2	m-calpain inh 66
O=C(Nc1ccc(Cl)cc1)OCc1cn(-c2ccc(Cl)cc2)nn1	none
COc1cc(OC)cc(C(=O)N[C@@H](CCSC)c2nc3ccccc3[nH]2)c1	none
CC12CCC(C(=O)NC(c3ccccc3)c3ccccc3)(OC1=O)C2(C)C (stereo unspecified)	FXIIa inh 1536 55
O=C(c1cc([N+](=O)[O-])ccc1N1CCOCC1)N1CCCCC1	m-calpain inh 82
COc1ccc(N2CCN(C(c3ccccc3OC)c3nnnn3C3CCCC3)CC2)cc1 (stereo unspecified)	none
COc1ccc(C2=CSC3=NCCN23)cc1F	FXIIa inh 1536 101
Nc1nnc(SCCCC(=O)c2ccccc2)s1	thrombin 1536 46
COCCNC(=O)C(c1ccc(C)o1)N(C(=O)c1snc(C(N)=O)c1N)c1ccc(C)c(C)c1 (stereo unspecified)	hK5 inh 44
CCOC(=O)C1=C(C)OC(N)=C(C#N)C1c1cc2c(cc1[N+](=O)[O-])OCO2 (stereo unspecified)	thrombin 1536 74
Cc1ccc(CN2CCN(Cc3nc4ccccc4nc3C)CC2CCO)cc1 (stereo unspecified)	none
Cc1ccc(S(=O)(=O)N2CCN=C2c2ccccc2)cc1C	hK5 inh 45
Cc1ccc(N2C(=O)SC(Cc3ccccc3)C2=O)cc1 (stereo unspecified)	none
O=C(NCc1ccc2c(c1)OCO2)C(=O)Nc1ccccc1	none
CC(C)OP(=O)(OC(C)C)C(Nc1ccccc1)c1ccc2c(c1)OCO2 (stereo unspecified)	none
O=C(NCCc1ccccc1)C1CCC(CNS(=O)(=O)c2cccc3cccnc23)CC1 (stereo unspecified)	none
COc1ccc(S(=O)(=O)N2CCOCC2)cc1NC(=O)COC(=O)C1=COCCO1	none
O=C(Nc1cccc(F)c1)C1CC(=O)N(c2ccc(Br)cc2)C1 (stereo unspecified)	hK5 inh 78.9
CC(=O)N1CCC(N(CCN2CCOCC2)C(=S)Nc2cc(C)ccc2C)CC1	hK5 inh 51
COc1ccc(C2c3c(-c4cc(Cl)c(C)cc4O)n[nH]c3C(=O)N2Cc2cccnc2)cc1OC (stereo unspecified)	thrombin 1536 57
CN1CCN/C1=C(/C(Cl)=C(Cl)Cl)[N+](=O)[O-]	none
COc1cc(S(=O)(=O)N2CCN=C2c2ccccc2)ccc1F	none
O=C(COC(=O)CCc1ccccc1)NC12CC3CC(CC(C3)C1)C2	m-calpain inh 50
COc1ccccc1N1CCN(C(=O)CNC(=O)c2cn(-c3ccccc3OC)c(=O)c3ccccc23)CC1	thrombin 1536 101
O=C(C[n+]1ccccc1)Nc1ccccc1Br	none
CCCCCCCC(=O)N1c2ccccc2NC(=O)C1CC(=O)Nc1ccc(C(=O)O)cc1 (stereo unspecified)	none
CC(=O)Nc1cc([N+](=O)[O-])ccc1N1CCOCC1	none
CC1CN(CC(O)COC2CCC(C(C)(C)C)CC2)CC(C)O1 (stereo unspecified)	hK5 inh 43.3
Cn1c(Cc2ccccc2)nnc1SCc1ccc(C(=O)O)cc1	none
CCOC(=O)NC(=O)C(=CNc1ccccc1C)C(=O)NC(=O)OCC	none
COc1ccccc1NC(=O)C1C2CCCCC21 (stereo unspecified)	thrombin 1536 104, hK5 inh 61
NC(=O)C[n+]1cccc(CNC(=O)c2ccc(OC(F)F)cc2)c1	none
O=C(CCCN1C(=O)c2cccnc2C1=O)Nc1ccc(Br)cc1	none
Cc1ccc(C)c2sc(N)nc12	none
S=C1Nc2ccccc2Sc2ccc(Cl)cc21	hK5 inh 67
